Experimental data as given in ChEMBL document CHEMBL5046304, “Novel Pyridazin-3(2H)-one-Based Guanidine Derivatives as Potential DNA Minor Groove Binders with Anticancer Activity” (ACS Med Chem Lett, 2022).

How the values were obtained:
NCI-H460 = test: Cytotoxicity against human NCI-H460 cells assessed as reduction in cell viability at 100 uM after […] by MTT assay; assay type: functional
Outline: (§1)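 Percentage inhibition of cell viability; values are means of three experiments.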

A2780 [1] = test: Cytotoxicity against human A2780 cells assessed as reduction in cell viability at 100 uM after 96 hrs by MTT assay; assay type: functional; outline: as §1
MCF7 = test: Cytotoxicity against human MCF7 cells assessed as reduction in cell viability at 100 uM after 96 hrs by MTT assay; assay type: functional; outline: as §1
A2780 [2] = test: Cytotoxicity against human A2780 cells assessed as reduction in cell viability measured after 96 hrs by MTT assay; assay type: functional, cell-based; settings: A2780, 96 h
Salmon testes DNA = test: Binding affinity to salmon sperm DNA assessed as thermal stability by measuring change in melting temperature at 15 uM at pH 7 by spectrophotometric analysis; assay type: nucleic-acid assay; settings: Salmo salar

Structure (SMILES)	inhibition at 100 µM (NCI-H460)	inhibition at 100 µM (A2780 [1])	inhibition at 100 µM (MCF7)	IC50 (A2780 [2])	ΔTm (Salmon testes DNA)
Cc1cc(=O)n(Cc2ccccc2)nc1CNC(=N)N	2%	23%	18%	–	–
Cn1ncc(CNC(=N)N)cc1=O	13%	24%	2%	–	–
Cc1cc(=O)n(Cc2ccc(CCl)cc2)nc1CNC(=N)N	7%	54%	25%	> 100 µM	–
N=C(N)NCc1ccc(Cn2nccc(CNC(=N)N)c2=O)cc1	–	–	–	–	1.1 °C
Cc1cc(=O)n(Cc2ccc(CNC(=N)N)cc2)nc1CNC(=N)N	34%	59%	22%	21 µM	1.2 °C
Cc1cc(=O)n(C)nc1CNC(=N)N	2%	20%	12%	–	–
N=C(N)NCc1ccnn(Cc2ccccc2)c1=O	15%	41%	46%	–	–
Cn1nccc(CNC(=N)N)c1=O	1%	18%	1%	–	–
N=C(N)NCc1cnn(Cc2ccccc2)c(=O)c1	1%	40%	13%	–	–
Cc1cc(=O)n(Cc2ccc(CF)cc2)nc1CNC(=N)N	5%	34%	13%	–	–
COCc1ccc(Cn2nccc(CNC(=N)N)c2=O)cc1	1%	38%	–	–	–
Cn1nc(CNC(=N)N)ccc1=O	4%	11%	20%	–	–
N=C(N)NCc1ccc(Cn2nc(CNC(=N)N)ccc2=O)cc1	–	–	–	–	1.4 °C
N=C(N)NCc1ccc(Cn2ncc(CNC(=N)N)cc2=O)cc1	35%	33%	23%	–	1.2 °C
